# MrgX1 allo act: positive allosteric modulators of MrgX1, primary screen, HEK293 cells, Fluo-4 calcium flux; 0.63% of 310,000 active; FDSS; hits give high values; B-score at 10 µM; Mas-related G-protein coupled receptor member X1 (Homo sapiens), Q96LB2;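 active means plate-corrected calcium response at least 3 library SD above typical, normal starting fluorescence, not activating the receptor alone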;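 further: compound read alongside a low EC10 to EC30 dose of BAM8-22 agonist; peak minus trough fluorescence over baseline measured at the second addition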
# MrgX1 ag: agonists of human MrgX1 receptor, primary screen, HEK293 cells, Fluo-4 calcium flux | Fluo-4 calcium fluorescence, agonist mode; hits give high values | 0.44% of 310,000 active | B-score at 10 µM;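 active means calcium response B-score plate-corrected fluorescence ratio at least 3 library SD, with starting fluorescence B-score inside 5 SD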
#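 Material: HEK293 cells stably expressing human MrgX1 receptor | Quantity: 15,000 cells per well | Times: Cells plated overnight, dye loaded 0.5 h 37 °C, 0.5 h room temperature | Measured by: Kinetic Fluo-4 NW fluorescence of intracellular calcium | Control set: Positive and negative controls per plate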
# PHOSPHO1 inh: PubChem AID 1565; Phosphoethanolamine/phosphocholine phosphatase (Homo sapiens), Q8TCT1; 1.1% of 290,000 active; recombinant PHOSPHO1, absorbance phosphatase assay; inhibition, % at 13.3 µM; in the data active means inhibition above about 60%
# Target sequence (Q8TCT1 whole entry, looked up): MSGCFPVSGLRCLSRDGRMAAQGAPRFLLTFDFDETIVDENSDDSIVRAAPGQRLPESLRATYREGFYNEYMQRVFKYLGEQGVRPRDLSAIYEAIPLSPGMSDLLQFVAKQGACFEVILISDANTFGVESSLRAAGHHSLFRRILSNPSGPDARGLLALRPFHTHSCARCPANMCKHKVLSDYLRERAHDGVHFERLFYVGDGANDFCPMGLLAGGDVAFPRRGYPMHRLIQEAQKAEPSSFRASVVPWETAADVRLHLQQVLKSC
# RGS4 act: RGS4 potentiators or activators, primary screen, cell-based, HEK293 M3R inducible RGS4, calcium flux | 0.92% of 310,000 active | B-score at 10 µM | AID 463111, 2010 | carbachol calcium flux Fluo4; hits give low values;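 active means B-score of the integrated calcium signal more than 4 SD below the library mean, with starting fluorescence not abnormally high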;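 further: negative B-score means reduced calcium response which marks RGS4 activation or potentiation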
#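 System – HEK293 FlpIn-TREx cells, stable M3R, doxycycline-inducible RGS4 · Reagent – ECmax carbachol challenge · Times – compound preincubation 20 min at room temperature before agonist · Technique – Fluo4 fluorescence kinetic imaging of calcium · Measure – B score of integrated Fluo4 ratio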
# MrgX1 antagonist: antagonists of human MrgX1 receptor, primary screen, HEK293 cells, Fluo-4 calcium flux | B-score at 10 µM | BAM8-22 antagonism; hits give low values | AID 588676, 2011 | Mas-related G-protein coupled receptor member X1 (Homo sapiens), Q96LB2 | 1.3% of 310,000 active;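 active means calcium-response B-score plate-corrected more than 3 library SD below zero, starting fluorescence within 5 deviations, no agonist response on first addition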;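 further: peak minus trough fluorescence over baseline after final BAM8-22 challenge near maximal dose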
# RGS4 inh: RGS4 inhibitors, primary screen, cell-based, HEK293 M3R inducible RGS4, calcium flux. Fluo-4 calcium flux; hits give high values; triggered by carbachol at its EC20. 0.45% of 310,000 active. Regulator of G-protein signaling 4 (Homo sapiens), P49798. B-score at 10 µM;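 active means B-score, a plate-corrected calcium signal, over three deviations above library mean, with baseline fluorescence within five deviations of library mean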;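 further: RGS4 expression induced by doxycycline in cells with stable M3 receptor; B-score is computed from the integrated fluorescence ratio over baseline after carbachol; higher B-score means a larger calcium signal and so more RGS4 inhibition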
# Target sequence (P49798 whole entry, looked up): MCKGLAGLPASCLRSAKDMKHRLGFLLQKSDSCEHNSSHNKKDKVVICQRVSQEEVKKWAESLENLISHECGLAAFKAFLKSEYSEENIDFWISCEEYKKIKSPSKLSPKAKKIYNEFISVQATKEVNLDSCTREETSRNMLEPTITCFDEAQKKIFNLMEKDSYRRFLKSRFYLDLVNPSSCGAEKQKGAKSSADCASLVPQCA
# RGS4 block valid: enhanced carbachol calcium response, M3R/RGS4 cells, RGS4 inhibitor project, cell-based, validation screen, HEK293 M3R/RGS4, calcium flux; 65% of 1,700 active; calcium response, % at 10 µM; carbachol calcium Fluo-4 fluorescence; carbachol added at its EC20; 0 = buffer wells, 100 = carbachol control; shares compounds with RGS4 inh;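 active means duplicate-averaged calcium response above the buffer-only control mean plus 5 SD of those controls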;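 further: integrated fluorescence ratio F max minus min over baseline F0; higher response in RGS4-induced cells means RGS4 inhibition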
# M3R Ca ctr: carbachol calcium response in non-induced M3R cells, confirmation, counter-screen for RGS4 inhibitor project, cell-based, HEK293 M3R | 20% of 1,900 active | activity (percent), % at 10 µM | shares compounds with RGS4 inh | carbachol calcium Fluo-4; submaximal (EC20) carbachol stimulus; buffer wells 0%, carbachol control wells 100%; call rule not given here;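 further: RGS4 induction absent so cells express M3R without RGS4; higher means more calcium signal and flags a non-specific hit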
# RGS4 inh ctr2: second counter-screen for RGS4 inhibitors: non-induced cells without carbachol | shares compounds with RGS4 inh | HEK293 M3R/RGS4 non-induced, Fluo-4 calcium, no carbachol; normalised: buffer wells 0%, carbachol wells 100% | calcium response (agonist-mode artifact), % at 10 µM | 22% of 1,900 active | AID 493001;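 active means duplicate-averaged calcium rise in uninduced cells above buffer wells' mean plus 5 SD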
# A number is an active result; i = inactive; nt = not tested or not shown. A selection: hits, their analogues and other compounds. The true share with any hit is near 4.5%.
SMILES,MrgX1 allo act,MrgX1 ag,PHOSPHO1 inh,RGS4 act,MrgX1 antagonist,RGS4 inh,RGS4 block valid,M3R Ca ctr,RGS4 inh ctr2
C[C@]12C(=O)N(c3cccc(F)c3)C(=O)N1[C@@H]1c3ccccc3OC[C@@H]1[C@H]2c1ccccc1,i,i,i,i,i,i,i,i,i
Fc1ccc(N2CCN(Cc3cn[nH]c3-c3ccccc3)CC2)cc1,i,i,i,i,i,i,nt,i,i
COc1cc(/C=C2\SC(=S)N(NC(=O)c3ccncc3)C2=O)ccc1O,i,i,i,i,i,i,nt,nt,nt
CC(C)c1ccccc1NC(=O)COC(=O)C1(C)CC1(Cl)Cl (stereo not drawn),i,i,i,i,i,i,nt,nt,nt
Cc1nc(C)n(CC(=O)N2CCCC(C(=O)c3cccc4ccccc34)C2)n1 (stereo not drawn),i,i,i,i,i,i,nt,nt,nt
c1ccc(-c2nc3ccccc3[nH]2)nc1,i,i,i,i,i,i,nt,nt,nt
CCn1c(=O)c2c(n3c(=S)[nH]nc13)-c1ccccc1CC21CCCCC1,i,i,i,i,i,8.3,46%,57%,i
COC(=O)c1ccc(C(=O)N(C)C2CCCN(Cc3ccccc3F)C2)cc1 (stereo not drawn),i,i,nt,i,i,i,nt,nt,nt
C[C@]12C(=O)N(c3ccccc3)C(=O)N1[C@@H]1c3ccccc3OC[C@@H]1[C@H]2c1ccccc1,i,i,i,i,i,i,i,i,i
Cc1cc(C)c(NC(=O)CNC(=O)c2ccccc2OCc2c(C)noc2C)c(C)c1,i,i,nt,i,i,i,nt,nt,nt
Clc1ccc(-c2ccc(C=Nc3ccc(N4CCOCC4)cc3)o2)c(Cl)c1,i,i,i,i,i,5.4,i,i,16%
COc1ccccc1NC(=O)CCC(=O)N/N=C(/C)c1ccc(C)cc1,i,i,i,i,i,i,nt,nt,nt
Cc1ccc(C2NC(=O)NC(O)(C(F)(F)F)C2C(=O)c2ccccc2)o1 (stereo not drawn),i,i,i,i,i,i,nt,nt,nt
CC1CCCN(CCOCCOc2ccc(Cl)cc2Br)C1 (stereo not drawn),i,i,i,i,i,i,nt,nt,nt
N#C/C(=C\c1ccc([N+](=O)[O-])o1)C(=O)Nc1ccc(F)cc1,i,i,i,i,i,7.04,19.5%,i,i
O=S(=O)(Nc1ncccn1)c1ccc(NC(=S)N2CCN(Cc3ccc(F)cc3Cl)CC2)cc1,i,i,i,i,i,i,nt,nt,nt
CCCNC(C)C(=O)Nc1ccccc1C (stereo not drawn),i,i,i,i,i,4.77,6.5%,i,i
Cc1cccc(-n2nc(C)c3c(C(=O)O)cc(-c4cccs4)nc32)c1,i,i,i,i,i,9.5,19%,30%,i
Cc1ccc(/C=C/C(=O)NC2CCCCCCC2)o1,i,i,i,i,i,8.8,22%,i,i
CCOC(=O)[C@@H]1[C@H]2COc3ccccc3[C@@H]2N2C(=O)N(c3ccc(OC)cc3)C(=O)[C@@]12C,i,i,i,i,i,i,i,i,i
N#C/C(=C\c1cccc([N+](=O)[O-])c1)c1nnc2n1CCCCC2,i,i,i,i,i,6.1,16%,i,i
COc1ccc(N2CCN(Cc3nc(N)nc(Nc4ccc(C)c(Cl)c4)n3)CC2)cc1,i,i,i,i,i,i,i,i,i

# High-throughput results as filed in PubChem BioAssay.
